Here are results for seven molecules from ChEMBL document CHEMBL1151976, “Bioactive sulfated sesterterpene alkaloids and sesterterpene sulfates from the marine sponge Fasciospongia sp” (J Nat Prod, 2009).

In brackets after ≈: the same amount, converted by molar mass. Activity calls are given as the source filed them. No cut-off for these calls is given here.

In assay [1] the test system is Streptomyces. Description: Antimicrobial activity against Streptomyces 85E assessed as inhibition of hyphae formation at 2.5 ug/disk after 30 hrs. The assay is classed as functional. In short, it runs like this:
(§1)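 Streptomyces 85E mycelial fragments spread as a lawn on minimal medium ISP 4 agar. Compounds in MeOH loaded onto 7 mm filter disks, air-dried, placed on plates, incubated 30 °C for 30 h. Read-out: clear or bald (hyphae-free) zone diameter around the disk; >9 mm counted active. Surfactin positive control, MeOH negative control; run in duplicate.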

Assay [2] concerns Streptomyces. The assay can be described thus: Antimicrobial activity against Streptomyces 85E assessed as inhibition of hyphae formation at 10 ug/disk after 30 hrs. The assay is classed as functional. As to conditions: read-out: IZ. In short, it runs like this: as §1
Assay [3] relates to Lu1. The assay can be described thus: Cytotoxicity against human Lu1 cells at 20 ug/ml after 72 hrs by SRB assay. The assay is classed as functional, cell-based. In outline:
(§2)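 Single-concentration screen at 20 µg/mL. Cells seeded at 10^6 cells/mL in 96-well plates, sample added in 10% DMSO, incubated 72 h at 37 °C. Viability by sulforhodamine B staining, compared with a 0.5% DMSO-treated control.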

The test system of assay [4] is LNCaP. Description: Cytotoxicity against human LNCAP cells at 20 ug/ml after 72 hrs by SRB assay. The assay is classed as functional, cell-based. In outline: as §2
The test system of assay [5] is Streptomyces. Description: Antimicrobial activity against Streptomyces 85E assessed as inhibition of hyphae formation at 20 ug/disk after 30 hrs. The assay is classed as functional. As to conditions: read-out: IZ. In outline: as §1
The subject of assay [6] is Streptomyces. Description: Antimicrobial activity against Streptomyces 85E assessed as inhibition of hyphae formation at 5 ug/disk after 30 hrs. The assay is classed as functional. Particulars: for zone of inhibition at 5 µg/disc: read-out: IZ. In outline: as §1
The subject of assay [7] is MCF7. The assay can be described thus: Cytotoxicity against human MCF7 cells at 20 ug/ml after 72 hrs by SRB assay. The assay is classed as functional, cell-based. In outline: as §2
Assay [8] concerns LNCaP. Description: Cytotoxicity against human LNCAP cells after 72 hrs by SRB assay. The assay is classed as functional, cell-based. In outline: (§3)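 Cells seeded at 10^6 cells/mL in 96-well plates. Six serial dilutions of sample in 10% DMSO added in triplicate. Incubated 72 h at 37 °C; viability measured by sulforhodamine B staining. IC50 is the concentration giving 50% growth inhibition relative to 0.5% DMSO-treated control, averaged over two independent experiments.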

The test system of assay [9] is Lu1. The assay can be described thus: Cytotoxicity against human Lu1 cells after 72 hrs by SRB assay. The assay is classed as functional, cell-based. As to conditions: Lu1, 72 h. In outline:
as §3

Assay [10] has as its system MCF7. The assay can be described thus: Cytotoxicity against human MCF7 cells after 72 hrs by SRB assay. The assay is classed as functional, cell-based. As to conditions: MCF7, 72 h. In short, it runs like this: as §3
Another assay deals with HeLa. The assay can be described thus: Cytotoxicity against human HeLa cells after 72 hrs by SRB assay. The assay is classed as functional, cell-based.

Take `C[C@H]1CC[C@H]2C(=CCCC2(C)C)[C@@]1(C)CCC(CCCC1=CC(=O)OC1O)COS(=O)(=O)O` (stereo not given in full): the “inhibition zone (IZ)” value in the assay on Streptomyces [1] and in the assay with Streptomyces [6] was “inactive” each time. Besides, the zone of inhibition at 10 µg/disc in the assay with Streptomyces [2] was 13 mm. Also, the Activity result in the assay with Lu1 [3], with LNCaP [4] and with MCF7 [7] was “Not toxic” throughout. Besides, the zone of inhibition at 20 µg/disc with Streptomyces [5] turned out to be 19 mm.

`C[C@H]1CC[C@H]2C(=CCCC2(C)C)[C@@]1(C)CCC(CCCC1=CC(=O)N(CCc2c[nH]cn2)C1=O)COS(=O)(=O)O` (stereo not given in full) [19-OXOFASCIOSPONGINE A]: the zone of inhibition at 2.5 µg/disc in the assay on Streptomyces [1] (read-out: IZ) came out at 14 mm. The IC50 in the assay on LNCaP [8] was 21.8 µM; with Lu1 [9], 5 µM; in the assay with MCF7 [10] it was 13.4 µM. For the same molecule, in the assay on Streptomyces [2], the zone of inhibition at 10 µg/disc came out at 20 mm. The zone of inhibition at 20 µg/disc in the assay with Streptomyces [5] was determined as 25 mm. Moreover, the zone of inhibition at 5 µg/disc with Streptomyces [6] stood at 16 mm.

For the molecule `C[C@H]1CC[C@H]2C(=CCCC2(C)C)[C@@]1(C)CCC(CCCC1=CCN(CCc2c[nH]cn2)C1=O)COS(=O)(=O)O` (stereo not given in full) [FASCIOSPONGINE A], in the assay on Streptomyces [1], the “inhibition zone (IZ)” value was “inactive”. For the same molecule, in the assay with Streptomyces [2], the zone of inhibition at 10 µg/disc came to 16 mm. The Activity entry in the assay with Lu1 [3], in the assay with LNCaP [4] and with MCF7 [7] was “Not toxic” throughout. Moreover, the zone of inhibition at 20 µg/disc in the assay with Streptomyces [5] is 18 mm. The zone of inhibition at 5 µg/disc in the assay on Streptomyces [6] was found to be 14 mm.

With `C[C@H]1CC[C@H]2C(=CCCC2(C)C)[C@@]1(C)CCC(CCCC1=CC(=O)N(CCc2c[nH]cn2)C1)COS(=O)(=O)O` (stereo not given in full) [FASCIOSPONGINE B], the “inhibition zone (IZ)” value in the assay on Streptomyces [1] is “inactive”. The zone of inhibition at 10 µg/disc in the assay with Streptomyces [2] is 17 mm. Further, the Activity entry with Lu1 [3], in the assay on LNCaP [4] and in the assay with MCF7 [7] was “Not toxic” throughout. Also, the zone of inhibition at 20 µg/disc with Streptomyces [5] is 19 mm. Moreover, the zone of inhibition at 5 µg/disc in the assay on Streptomyces [6] was 15 mm.

As to `C[C@H]1CC[C@H]2C(=CCCC2(C)C)[C@@]1(C)CCC(CCCC1=CCN(CCCCNC(=N)N)C1=O)COS(=O)(=O)O` (stereo not given in full) [FASCIOSPONGINE C], the “inhibition zone (IZ)” value in the assay with Streptomyces [1] and with Streptomyces [6] was “inactive” in each case. In addition, the zone of inhibition at 10 µg/disc in the assay with Streptomyces [2] is 13 mm. Moreover, the Activity entry in the assay with Lu1 [3], with LNCaP [4] and in the assay on MCF7 [7] was “Not toxic” each time. In addition, the zone of inhibition at 20 µg/disc with Streptomyces [5] was 14 mm.

For the molecule `C[C@H]1CC[C@H]2C(=CCCC2(C)C)[C@@]1(C)CCC(CCCc1ccoc1)COS(=O)(=O)O` (stereo not given in full) [HALISULFATE 7], the “inhibition zone (IZ)” value in the assay on Streptomyces [1] and with Streptomyces [6] was “inactive” throughout. Also, the zone of inhibition at 10 µg/disc in the assay on Streptomyces [2] was 15 mm. Moreover, the Activity result in the assay on Lu1 [3], with LNCaP [4] and with MCF7 [7] was “Not toxic” throughout. Moreover, the IC50 in the assay on HeLa was 16 µg/mL (≈ 35.3 µM). The zone of inhibition at 20 µg/disc in the assay on Streptomyces [5] worked out at 18 mm.

With `C[C@H]1CC[C@H]2C(=CCCC2(C)C)[C@@]1(C)CCC(CCCC1=CC(=O)OC1)COS(=O)(=O)O` (stereo not given in full) [HALISULFATE 9], the “inhibition zone (IZ)” value with Streptomyces [1] and in the assay on Streptomyces [6] was “inactive” in each case. Also, the zone of inhibition at 10 µg/disc with Streptomyces [2] was 14 mm. Further, the Activity entry in the assay with Lu1 [3], in the assay with LNCaP [4] and in the assay on MCF7 [7] was “Not toxic” each time. Further, the zone of inhibition at 20 µg/disc in the assay on Streptomyces [5] is 16 mm.
